From BindingDB's records for doi:10.1021/jm970671g (Signal Pharmaceuticals, 1998)

Target: T1, Nuclear factor NF-kappa-B p105 subunit (Homo sapiens, UniProt P19838)
T1 sequence (P19838 whole entry): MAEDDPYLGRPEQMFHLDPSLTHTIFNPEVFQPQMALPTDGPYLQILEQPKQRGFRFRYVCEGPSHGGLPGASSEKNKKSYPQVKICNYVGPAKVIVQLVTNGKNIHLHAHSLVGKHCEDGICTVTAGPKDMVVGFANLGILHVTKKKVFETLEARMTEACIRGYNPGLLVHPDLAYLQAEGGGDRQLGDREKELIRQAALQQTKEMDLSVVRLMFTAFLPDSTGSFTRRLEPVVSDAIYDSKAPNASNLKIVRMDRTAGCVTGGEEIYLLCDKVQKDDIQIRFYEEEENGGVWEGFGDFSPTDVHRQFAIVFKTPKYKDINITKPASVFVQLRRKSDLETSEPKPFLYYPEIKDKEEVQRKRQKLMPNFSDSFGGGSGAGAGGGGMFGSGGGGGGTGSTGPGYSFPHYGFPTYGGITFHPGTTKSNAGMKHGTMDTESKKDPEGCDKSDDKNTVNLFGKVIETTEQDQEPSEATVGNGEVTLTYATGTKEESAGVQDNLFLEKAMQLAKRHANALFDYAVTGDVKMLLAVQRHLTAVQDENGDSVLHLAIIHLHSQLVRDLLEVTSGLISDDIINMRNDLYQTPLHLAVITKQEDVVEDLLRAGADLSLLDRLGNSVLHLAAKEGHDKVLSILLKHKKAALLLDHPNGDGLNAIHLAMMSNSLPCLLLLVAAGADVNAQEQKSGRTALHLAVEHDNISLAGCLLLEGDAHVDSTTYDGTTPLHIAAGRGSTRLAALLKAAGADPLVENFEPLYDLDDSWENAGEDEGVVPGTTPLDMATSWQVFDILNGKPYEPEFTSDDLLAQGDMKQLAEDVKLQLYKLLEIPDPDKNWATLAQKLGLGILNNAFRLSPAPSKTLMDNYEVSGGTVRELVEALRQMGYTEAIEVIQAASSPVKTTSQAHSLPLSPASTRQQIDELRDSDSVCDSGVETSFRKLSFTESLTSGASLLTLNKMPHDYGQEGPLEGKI
Test: In vitro inhibitory activity against human Jurkat T-Cells stably transfected with an Nuclear factor kappa B transcription factor
Procedure, shortened: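 Jurkat T-cells stably carrying NF-κB site (MHC promoter) on minimal SV-40 promoter driving luciferase, plated 1 × 10^6 cells/mL in 10% Serum-Plus 18 h prior. Compound in 0.2% DMSO/H2O added 0.5 h at 37 °C; induced with PMA 50 ng/mL and PHA 1 μg/mL, 5 h at 37 °C. Lysate luminescence read; IC50 = concentration halving luciferase versus control.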

Row | Compound | IC50
1 | Nc1ncc(C(=O)Nc2cc(Cl)cc(Cl)c2)c(C(F)(F)F)n1 [2-Amino-4-trifluoromethyl-pyrimidine-5-carboxylic acid (3,5-dichloro-phenyl)-amide] | > 10000 nM
2 | O=C(Nc1cc(Cl)cc(Cl)c1)c1cnc(NCc2ccccc2)nc1C(F)(F)F [2-Benzylamino-4-trifluoromethyl-pyrimidine-5-carboxylic acid (3,5-dichloro-phenyl)-amide] | > 10000 nM
3 | CCCCNc1ncc(C(=O)Nc2cc(Cl)cc(Cl)c2)c(C(F)(F)F)n1 [2-Butylamino-4-trifluoromethyl-pyrimidine-5-carboxylic acid (3,5-dichloro-phenyl)-amide] | > 10000 nM
4 | O=C(Nc1cc(Cl)nc(Cl)n1)c1cnc(Cl)nc1C(F)(F)F [2-Chloro-4-trifluoromethyl-pyrimidine-5-carboxylic acid (2,6-dichloro-pyrimidin-4-yl)-amide] | 800 nM
5 | Cc1cccc(C)c1NC(=O)c1cnc(Cl)nc1C(F)(F)F [2-Chloro-4-trifluoromethyl-pyrimidine-5-carboxylic acid (2,6-dimethyl-phenyl)-amide] | > 10000 nM
6 | O=C(Nc1cc(Cl)c(Cl)c(Cl)c1)c1cnc(Cl)nc1C(F)(F)F [2-Chloro-4-trifluoromethyl-pyrimidine-5-carboxylic acid (3,4,5-trichloro-phenyl)-amide] | 900 nM
7 | O=C(Nc1cc(C(F)(F)F)cc(C(F)(F)F)c1)c1cnc(Cl)nc1C(F)(F)F [2-Chloro-4-trifluoromethyl-pyrimidine-5-carboxylic acid (3,5-bis-trifluoromethyl-phenyl)-amide] | 50 nM
8 | O=C(Nc1cc(Cl)cc(Cl)c1)c1cnc(Cl)nc1C(F)(F)F [2-Chloro-4-trifluoromethyl-pyrimidine-5-carboxylic acid (3,5-dichloro-phenyl)-amide] | 500 nM
9 | CN(C(=O)c1cnc(Cl)nc1C(F)(F)F)c1cc(Cl)cc(Cl)c1 [2-Chloro-4-trifluoromethyl-pyrimidine-5-carboxylic acid (3,5-dichloro-phenyl)-methyl-amide] | 2300 nM
10 | COc1cc(NC(=O)c2cnc(Cl)nc2C(F)(F)F)cc(OC)c1 [2-Chloro-4-trifluoromethyl-pyrimidine-5-carboxylic acid (3,5-dimethoxy-phenyl)-amide] | 1200 nM
11 | CCCCNC(=O)c1cc(NC(=O)c2cnc(Cl)nc2C(F)(F)F)cc(C(F)(F)F)c1 [2-Chloro-4-trifluoromethyl-pyrimidine-5-carboxylic acid (3-butylcarbamoyl-5-trifluoromethyl-phenyl)-amide] | > 10000 nM
12 | NC(=O)c1cc(NC(=O)c2cnc(Cl)nc2C(F)(F)F)cc(C(F)(F)F)c1 [2-Chloro-4-trifluoromethyl-pyrimidine-5-carboxylic acid (3-carbamoyl-5-trifluoromethyl-phenyl)-amide] | 5000 nM
13 | Cc1cc(NC(=O)c2cnc(Cl)nc2C(F)(F)F)on1 [2-Chloro-4-trifluoromethyl-pyrimidine-5-carboxylic acid (3-methyl-isoxazol-5-yl)-amide] | 4000 nM
14 | O=C(Nc1ccc(C(F)(F)F)cc1)c1cnc(Cl)nc1C(F)(F)F [2-Chloro-4-trifluoromethyl-pyrimidine-5-carboxylic acid (4-trifluoromethyl-phenyl)-amide] | 380 nM
15 | Cc1ccc(NC(=O)c2cnc(Cl)nc2C(F)(F)F)s1 [2-Chloro-4-trifluoromethyl-pyrimidine-5-carboxylic acid (5-methyl-thiophen-2-yl)-amide] | 2300 nM
16 | O=C(c1cnc(Cl)nc1C(F)(F)F)N(Cc1ccccc1)c1cc(Cl)cc(Cl)c1 [2-Chloro-4-trifluoromethyl-pyrimidine-5-carboxylic acid benzyl-(3,5-dichloro-phenyl)-amide] | 2700 nM

Row | Compound | IC50
17 | CCCCNC(=O)c1cnc(Cl)nc1C(F)(F)F [2-Chloro-4-trifluoromethyl-pyrimidine-5-carboxylic acid butylamide] | > 10000 nM
18 | O=C(Nc1ccccc1)c1cnc(Cl)nc1C(F)(F)F [2-Chloro-4-trifluoromethyl-pyrimidine-5-carboxylic acid phenylamide] | > 10000 nM
19 | O=C(Nc1cc(Cl)cc(Cl)c1)c1cnc(NC2CCCCC2)nc1C(F)(F)F [2-Cyclohexylamino-4-trifluoromethyl-pyrimidine-5-carboxylic acid (3,5-dichloro-phenyl)-amide] | > 10000 nM
20 | CN(C)c1ncc(C(=O)Nc2cc(Cl)cc(Cl)c2)c(C(F)(F)F)n1 [2-Dimethylamino-4-trifluoromethyl-pyrimidine-5-carboxylic acid (3,5-dichloro-phenyl)-amide] | > 10000 nM
21 | O=C(Nc1cc(Cl)cc(Cl)c1)c1cnc(=O)[nH]c1C(F)(F)F [2-Hydroxy-4-trifluoromethyl-pyrimidine-5-carboxylic acid (3,5-dichloro-phenyl)-amide] | > 10000 nM
22 | COc1ncc(C(=O)Nc2cc(Cl)cc(Cl)c2)c(C(F)(F)F)n1 [2-Methoxy-4-trifluoromethyl-pyrimidine-5-carboxylic acid (3,5-dichloro-phenyl)-amide] | > 10000 nM
23 | O=C(Nc1cc(Cl)cc(Cl)c1)c1cnc(Nc2ccccc2)nc1C(F)(F)F [2-Phenylamino-4-trifluoromethyl-pyrimidine-5-carboxylic acid (3,5-dichloro-phenyl)-amide] | > 10000 nM
24 | O=C(Nc1cc(Cl)cc(Cl)c1)c1cnc(N2CCCCC2)nc1C(F)(F)F [2-Piperidin-1-yl-4-trifluoromethyl-pyrimidine-5-carboxylic acid (3,5-dichloro-phenyl)-amide] | 5000 nM
25 | CCCCOC(=O)c1cc(NC(=O)c2cnc(Cl)nc2C(F)(F)F)cc(C(F)(F)F)c1 [3-[(2-Chloro-4-trifluoromethyl-pyrimidine-5-carbonyl)-amino]-5-trifluoromethyl-benzoic acid butyl ester] | 170 nM
26 | O=C(OC1CCCCC1)c1cc(NC(=O)c2cnc(Cl)nc2C(F)(F)F)cc(C(F)(F)F)c1 [3-[(2-Chloro-4-trifluoromethyl-pyrimidine-5-carbonyl)-amino]-5-trifluoromethyl-benzoic acid cyclohexyl ester] | 1800 nM
27 | CCOP(=O)(COC(=O)c1cc(NC(=O)c2cnc(Cl)nc2C(F)(F)F)cc(C(F)(F)F)c1)OCC [3-[(2-Chloro-4-trifluoromethyl-pyrimidine-5-carbonyl)-amino]-5-trifluoromethyl-benzoic acid diethoxy-phosphorylmethyl ester] | 4600 nM
28 | CCOC(=O)c1cc(NC(=O)c2cnc(Cl)nc2C(F)(F)F)cc(C(F)(F)F)c1 [3-[(2-Chloro-4-trifluoromethyl-pyrimidine-5-carbonyl)-amino]-5-trifluoromethyl-benzoic acid ethyl ester] | 280 nM
29 | CCCCCCOC(=O)c1cc(NC(=O)c2cnc(Cl)nc2C(F)(F)F)cc(C(F)(F)F)c1 [3-[(2-Chloro-4-trifluoromethyl-pyrimidine-5-carbonyl)-amino]-5-trifluoromethyl-benzoic acid hexyl ester] | 620 nM
30 | CCCCCCCCOC(=O)c1cc(NC(=O)c2cnc(Cl)nc2C(F)(F)F)cc(C(F)(F)F)c1 [3-[(2-Chloro-4-trifluoromethyl-pyrimidine-5-carbonyl)-amino]-5-trifluoromethyl-benzoic acid octyl ester] | 1800 nM
31 | O=C(Nc1cc(Cl)cc(Cl)c1)c1cncnc1C(F)(F)F [4-Trifluoromethyl-pyrimidine-5-carboxylic acid (3,5-dichloro-phenyl)-amide] | > 10000 nM
